We go through three molecules from ChEMBL document CHEMBL1146951, “Structure-guided identification of novel VEGFR-2 kinase inhibitors via solution phase parallel synthesis” (Bioorg Med Chem Lett, 2006).

Assay [1] deals with T1, Vascular endothelial growth factor receptor 2 (Homo sapiens, UniProt P35968). In words: Inhibition of VEGFR2 at 1 uM. The method, boiled down: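 Kinase activity of baculovirus-expressed human VEGFR2 enzyme.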
Assay [2] concerns the target T2, Vascular endothelial growth factor receptor (Homo sapiens) (UniProt P17948+P35916+P35968). In words: Inhibition of microvessel growth in rat aortic ring at 100 nM. The class given is functional, tissue-based. The following applies: Aorta, target entry is the homologue from another species. The method, boiled down: (§1)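 Rat aortic ring explants were cultured in serum-free collagen gel in serum-free MCDB 131 medium without exogenous VEGF. Microvessel sprouting was scored at peak growth (day 8) as percent inhibition relative to untreated controls. n = 8 replicates per concentration; inter-assay variability <10%. Statistics by Student Newman–Keuls test.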

Assay [3] addresses T2, Vascular endothelial growth factor receptor (Homo sapiens). In words: Inhibition of microvessel growth in rat aortic ring at 4 nM. In kind it is functional, tissue-based. The following applies: Aorta, target entry is the homologue from another species. The gist of the method:
as §1

The target in assay [4] is Vascular endothelial growth factor receptor 1 (Homo sapiens) (UniProt P17948). In words: Inhibition of VEGFR1 at 300 nM.
The subject of a further assay is SVR. Kind of assay: Antitumor efficacy against SVR cells in nude mice at 30 mg/kg, po. The following applies: Mus musculus. In kind it is functional, organism-based. Further details: dose 30 mg/kg. The gist of the method:
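SVR murine angiosarcoma cells implanted in the right flank of female athymic nude mice. On day 5 post-implantation, once tumors were palpable, mice were randomized (n = 8–10). Dosing was 30 mg/kg/dose orally twice a day for 10 days in Tween:PG 1:1 vehicle. Tumor growth was compared with vehicle-treated controls.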

Assay [5] concerns the target Cyclin-dependent kinase 1/cyclin B1 (Homo sapiens, UniProt P06493). Kind of assay: Inhibition of CDK1/CyclinB1. In kind it is protein-complex assay.
The target of assay [6] is T2, Vascular endothelial growth factor receptor (Homo sapiens). Kind of assay: Inhibition of microvessel growth in rat aortic ring at 400 nM. The following applies: Aorta, target entry is the homologue from another species. In kind it is functional, tissue-based. The gist of the method:
as §1

The target is the same in assay [7]. Kind of assay: Inhibition of microvessel growth in rat aortic ring at 40 nM. The conditions noted are these: Aorta, target entry is the homologue from another species. The class given is functional, tissue-based. The method, boiled down:
as §1

Assay [8] addresses Protein kinase C (PKC) (Homo sapiens) (UniProt O94806+P41743+P17252+P05129+Q05655+P05771+Q05513+Q02156+P24723+Q15139+Q04759). In words: Inhibition of PKC at 1 uM. The class given is protein assay.
For assay [9], the target named is High affinity nerve growth factor receptor (Homo sapiens) (UniProt P04629). In words: Inhibition of TrkA at 1 uM.
The target of assay [10] is Vascular endothelial growth factor receptor 3 (Homo sapiens) (UniProt P35916). In words: Inhibition of VEGFR3 at 300 nM.
The target of assay [11] is T1, Vascular endothelial growth factor receptor 2. In words: Inhibition of VEGFR2.

The structures appear in SMILES notation. Active and inactive are the calls of the source. The rule behind the calls is not given here.

T2 sequence (P17948 whole entry, looked up): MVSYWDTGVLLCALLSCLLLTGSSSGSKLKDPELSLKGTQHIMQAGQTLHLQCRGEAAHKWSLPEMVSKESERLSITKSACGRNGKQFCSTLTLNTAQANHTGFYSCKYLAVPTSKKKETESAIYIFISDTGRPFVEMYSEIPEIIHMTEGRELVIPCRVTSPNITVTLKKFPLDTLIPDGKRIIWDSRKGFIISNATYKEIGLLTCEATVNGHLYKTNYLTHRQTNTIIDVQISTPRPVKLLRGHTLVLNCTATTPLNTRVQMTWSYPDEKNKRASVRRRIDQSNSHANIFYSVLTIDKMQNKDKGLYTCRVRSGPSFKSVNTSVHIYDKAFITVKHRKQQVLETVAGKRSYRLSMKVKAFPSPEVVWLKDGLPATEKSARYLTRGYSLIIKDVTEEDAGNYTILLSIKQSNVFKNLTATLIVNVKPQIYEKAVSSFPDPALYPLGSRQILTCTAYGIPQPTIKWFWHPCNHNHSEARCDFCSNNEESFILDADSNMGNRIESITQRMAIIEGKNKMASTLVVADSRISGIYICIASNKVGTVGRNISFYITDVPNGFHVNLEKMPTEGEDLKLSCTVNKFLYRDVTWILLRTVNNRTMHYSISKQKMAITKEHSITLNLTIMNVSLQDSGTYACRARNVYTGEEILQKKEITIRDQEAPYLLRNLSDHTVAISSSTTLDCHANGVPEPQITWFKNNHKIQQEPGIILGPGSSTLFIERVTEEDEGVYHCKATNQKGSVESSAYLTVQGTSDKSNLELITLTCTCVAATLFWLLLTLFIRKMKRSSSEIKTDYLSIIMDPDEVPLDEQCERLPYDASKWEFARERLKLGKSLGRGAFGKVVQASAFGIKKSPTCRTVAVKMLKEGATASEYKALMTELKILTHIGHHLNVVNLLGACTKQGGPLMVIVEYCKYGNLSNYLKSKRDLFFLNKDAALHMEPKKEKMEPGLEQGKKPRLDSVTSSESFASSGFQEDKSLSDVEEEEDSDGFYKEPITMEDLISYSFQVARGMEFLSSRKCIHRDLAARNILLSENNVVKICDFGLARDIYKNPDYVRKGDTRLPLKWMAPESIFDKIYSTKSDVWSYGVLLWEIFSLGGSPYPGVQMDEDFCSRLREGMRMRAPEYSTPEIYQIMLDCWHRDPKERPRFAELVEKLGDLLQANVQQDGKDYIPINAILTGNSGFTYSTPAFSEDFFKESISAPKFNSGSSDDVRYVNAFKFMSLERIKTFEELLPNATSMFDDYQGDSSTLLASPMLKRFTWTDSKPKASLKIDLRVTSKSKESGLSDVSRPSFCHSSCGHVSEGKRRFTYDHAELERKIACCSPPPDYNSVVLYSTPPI
T2 sequence (P35916 whole entry, looked up): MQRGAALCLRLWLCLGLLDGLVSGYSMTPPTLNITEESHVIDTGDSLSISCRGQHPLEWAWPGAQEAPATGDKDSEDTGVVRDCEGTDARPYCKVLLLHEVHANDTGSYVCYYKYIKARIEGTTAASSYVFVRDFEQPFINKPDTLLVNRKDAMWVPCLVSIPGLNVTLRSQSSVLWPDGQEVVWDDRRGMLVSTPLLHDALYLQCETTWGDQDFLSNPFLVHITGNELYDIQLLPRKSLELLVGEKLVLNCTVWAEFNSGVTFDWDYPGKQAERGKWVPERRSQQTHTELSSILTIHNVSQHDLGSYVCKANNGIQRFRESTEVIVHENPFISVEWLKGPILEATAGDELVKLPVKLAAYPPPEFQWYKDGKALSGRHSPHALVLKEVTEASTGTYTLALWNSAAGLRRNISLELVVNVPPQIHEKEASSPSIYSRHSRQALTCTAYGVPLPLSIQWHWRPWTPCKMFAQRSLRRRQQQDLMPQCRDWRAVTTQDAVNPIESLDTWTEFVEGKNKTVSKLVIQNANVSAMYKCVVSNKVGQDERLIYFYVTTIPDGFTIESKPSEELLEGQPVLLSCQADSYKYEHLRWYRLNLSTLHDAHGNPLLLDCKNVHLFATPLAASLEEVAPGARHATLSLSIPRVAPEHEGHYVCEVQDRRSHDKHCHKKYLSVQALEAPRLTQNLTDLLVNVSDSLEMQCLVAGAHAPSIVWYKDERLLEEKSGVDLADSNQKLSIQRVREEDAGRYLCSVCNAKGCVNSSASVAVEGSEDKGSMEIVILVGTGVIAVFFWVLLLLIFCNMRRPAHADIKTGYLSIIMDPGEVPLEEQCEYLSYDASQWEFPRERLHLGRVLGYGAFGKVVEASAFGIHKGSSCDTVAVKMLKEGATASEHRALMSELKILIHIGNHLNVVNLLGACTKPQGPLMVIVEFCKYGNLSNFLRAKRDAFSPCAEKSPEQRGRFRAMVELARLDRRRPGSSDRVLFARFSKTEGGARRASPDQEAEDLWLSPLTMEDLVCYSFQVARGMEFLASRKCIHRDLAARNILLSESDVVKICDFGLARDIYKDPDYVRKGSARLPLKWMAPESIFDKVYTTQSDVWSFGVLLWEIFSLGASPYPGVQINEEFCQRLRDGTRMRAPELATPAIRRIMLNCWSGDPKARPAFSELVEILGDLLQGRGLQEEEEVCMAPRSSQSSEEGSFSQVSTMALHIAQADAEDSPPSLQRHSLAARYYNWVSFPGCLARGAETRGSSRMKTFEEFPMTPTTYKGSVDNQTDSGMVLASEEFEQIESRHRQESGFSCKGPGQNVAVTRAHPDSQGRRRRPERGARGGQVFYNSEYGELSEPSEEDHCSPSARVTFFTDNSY
T2 sequence (P35968 whole entry, looked up): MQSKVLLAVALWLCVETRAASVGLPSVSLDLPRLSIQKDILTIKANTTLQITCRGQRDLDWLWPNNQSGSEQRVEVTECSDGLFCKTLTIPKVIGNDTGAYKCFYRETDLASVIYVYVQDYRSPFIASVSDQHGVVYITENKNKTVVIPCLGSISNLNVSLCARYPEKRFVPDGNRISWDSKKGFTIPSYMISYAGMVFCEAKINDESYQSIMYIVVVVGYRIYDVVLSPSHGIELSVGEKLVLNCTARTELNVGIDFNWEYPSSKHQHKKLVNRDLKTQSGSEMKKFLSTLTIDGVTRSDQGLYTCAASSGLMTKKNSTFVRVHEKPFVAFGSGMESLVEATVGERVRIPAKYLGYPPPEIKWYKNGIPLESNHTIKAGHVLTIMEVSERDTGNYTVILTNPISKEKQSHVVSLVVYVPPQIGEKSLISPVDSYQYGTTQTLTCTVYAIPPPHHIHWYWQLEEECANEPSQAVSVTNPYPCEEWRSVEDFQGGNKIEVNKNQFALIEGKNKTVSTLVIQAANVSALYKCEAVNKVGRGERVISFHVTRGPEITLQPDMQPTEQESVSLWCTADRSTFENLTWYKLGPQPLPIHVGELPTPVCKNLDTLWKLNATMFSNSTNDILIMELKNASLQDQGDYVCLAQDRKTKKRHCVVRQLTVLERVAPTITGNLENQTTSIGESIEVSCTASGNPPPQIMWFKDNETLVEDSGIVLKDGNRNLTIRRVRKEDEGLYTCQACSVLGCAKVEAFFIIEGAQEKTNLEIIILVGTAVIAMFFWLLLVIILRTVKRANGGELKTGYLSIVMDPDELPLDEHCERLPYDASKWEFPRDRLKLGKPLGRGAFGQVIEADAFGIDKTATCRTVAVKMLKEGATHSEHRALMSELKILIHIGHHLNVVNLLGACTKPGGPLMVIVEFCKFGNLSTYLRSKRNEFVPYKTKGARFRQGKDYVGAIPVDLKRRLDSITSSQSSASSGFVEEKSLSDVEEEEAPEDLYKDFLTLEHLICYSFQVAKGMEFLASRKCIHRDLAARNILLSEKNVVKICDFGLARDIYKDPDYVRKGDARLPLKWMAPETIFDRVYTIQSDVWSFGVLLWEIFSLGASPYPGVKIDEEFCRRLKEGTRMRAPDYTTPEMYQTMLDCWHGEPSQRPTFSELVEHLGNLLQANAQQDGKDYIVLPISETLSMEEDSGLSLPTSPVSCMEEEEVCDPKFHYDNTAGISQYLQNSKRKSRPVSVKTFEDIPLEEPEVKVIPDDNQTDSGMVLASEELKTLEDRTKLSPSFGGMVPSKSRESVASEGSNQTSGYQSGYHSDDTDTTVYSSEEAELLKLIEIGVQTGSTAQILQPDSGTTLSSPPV
T1 sequence (P35968 whole entry): as the sequence (P35968 whole entry, looked up) above
Chain of Vascular endothelial growth factor receptor 1 (Homo sapiens) (P17948 whole entry): as the sequence (P17948 whole entry, looked up) above
Chain of Cyclin-dependent kinase 1/cyclin B1 (P06493 whole entry): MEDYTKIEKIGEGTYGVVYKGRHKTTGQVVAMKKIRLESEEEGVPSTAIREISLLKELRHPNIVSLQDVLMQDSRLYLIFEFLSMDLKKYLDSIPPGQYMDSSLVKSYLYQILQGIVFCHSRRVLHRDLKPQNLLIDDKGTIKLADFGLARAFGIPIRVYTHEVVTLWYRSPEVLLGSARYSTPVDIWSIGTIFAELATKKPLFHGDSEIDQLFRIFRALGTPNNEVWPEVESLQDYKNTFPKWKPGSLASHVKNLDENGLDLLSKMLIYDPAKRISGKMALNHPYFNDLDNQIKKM
Chain of Cyclin-dependent kinase 1/cyclin B1 (P14635 whole entry, further chain): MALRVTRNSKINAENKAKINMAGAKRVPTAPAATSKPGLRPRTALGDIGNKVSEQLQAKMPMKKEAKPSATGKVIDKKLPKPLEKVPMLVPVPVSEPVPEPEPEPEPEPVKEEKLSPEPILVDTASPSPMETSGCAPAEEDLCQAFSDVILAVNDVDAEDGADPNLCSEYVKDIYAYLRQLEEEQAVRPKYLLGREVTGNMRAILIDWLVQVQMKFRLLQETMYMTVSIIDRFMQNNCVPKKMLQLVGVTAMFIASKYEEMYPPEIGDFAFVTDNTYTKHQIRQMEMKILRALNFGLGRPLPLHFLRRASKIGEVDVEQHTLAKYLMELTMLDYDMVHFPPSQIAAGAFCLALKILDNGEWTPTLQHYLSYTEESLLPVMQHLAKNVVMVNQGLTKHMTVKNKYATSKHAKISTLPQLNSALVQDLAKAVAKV
Chain of Vascular endothelial growth factor receptor 3 (Homo sapiens) (P35916 whole entry): as the sequence (P35916 whole entry, looked up) above

For orientation: inhibition means the relative decrease from the control value, in per cent. A lower inhibition goes with a weak effect. On to `Cn1cc(/C=C2\C(=O)N(c3ccccc3)N=C2c2cnccn2)c2ccccc21`, for which the inhibition in assay [1] was 23%.

A word on the IC50: it is the midpoint of a concentration-inhibition curve. The low end stands for greater potency, the high end for weaker potency. `Cn1cc(/C=C2\C(=O)NN=C2c2nccs2)c2cc3c(cc21)OCO3`: the inhibition in assay [2] turned out to be 75%; in assay [3] it was 55%; in assay [4], 25%; in assay [6] it was 90%; in assay [7], 66%; in [8] it was 13%. In addition, the figures for the inhibition in [9] and in assay [10] were 44% and 63%, respectively. Further, in the assay with SVR, the outcome was Active. In addition, the 50% inhibitory concentration (IC50) is above 100000 nM in assay [5] and 32 nM in assay [11].

In [1], `Cn1cc(CC2C(=O)NN=C2c2nccs2)c2ccccc21` (stereo not drawn) had an inhibition of 5%.
